From ChEMBL document CHEMBL4765361, “Rational modification, synthesis and biological evaluation of 3,4-dihydroquinoxalin-2(1H)-one derivatives as potent and selective c-Jun N-terminal kinase 3 (JNK3) inhibitors” (Eur J Med Chem, 2020)
Active and inactive are the calls of the source. No cut-off for these calls is given here.

Key:
[1] = target: T1, Mitogen-activated protein kinase 8 (Homo sapiens, UniProt P45983); experiment: Inhibition of human JNK1alpha1 at 10 uM after 40 mins by [gamma-33ATP] radiometric assay relative to control
[2] = target: T2, Mitogen-activated protein kinase 10 (Homo sapiens, UniProt P53779); experiment: Inhibition of human JNK3 at 10 uM after 40 mins by [gamma-33ATP] radiometric assay relative to control
[3] = target: T2, Mitogen-activated protein kinase 10; experiment: Inhibition of human JNK3 after 40 mins by [gamma-33ATP] radiometric assay relative to control
[4] = target: T1, Mitogen-activated protein kinase 8; experiment: Inhibition of human JNK1alpha1 at 30 uM after 40 mins by [gamma-33ATP] radiometric assay relative to control
[5] = target: T1, Mitogen-activated protein kinase 8; experiment: Inhibition of human JNK1alpha1 at 100 uM after 40 mins by [gamma-33ATP] radiometric assay relative to control
[6] = target: T3, Mitogen-activated protein kinase 9 (Homo sapiens, UniProt P45984); experiment: Inhibition of human JNK2alpha2 at 10 uM after 40 mins by [gamma-33ATP] radiometric assay relative to control
Target sequence in this assay (P45984 whole entry, looked up): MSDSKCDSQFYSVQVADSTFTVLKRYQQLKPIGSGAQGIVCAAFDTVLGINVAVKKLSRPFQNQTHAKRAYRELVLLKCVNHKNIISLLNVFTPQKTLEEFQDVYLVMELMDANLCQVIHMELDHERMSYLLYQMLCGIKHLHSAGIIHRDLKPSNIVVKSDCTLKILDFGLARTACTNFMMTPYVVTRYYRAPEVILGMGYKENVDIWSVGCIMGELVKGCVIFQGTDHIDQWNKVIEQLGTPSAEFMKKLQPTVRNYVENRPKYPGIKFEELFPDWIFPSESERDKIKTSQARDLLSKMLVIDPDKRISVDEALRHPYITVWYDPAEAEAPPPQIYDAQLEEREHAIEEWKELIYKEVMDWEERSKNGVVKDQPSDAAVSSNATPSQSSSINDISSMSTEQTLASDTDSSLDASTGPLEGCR

[7] = target: T3, Mitogen-activated protein kinase 9; experiment: Inhibition of human JNK2alpha2 at 30 uM after 40 mins by [gamma-33ATP] radiometric assay relative to control
Target sequence in this assay (P45984 whole entry, looked up): as above

[8] = target: T3, Mitogen-activated protein kinase 9; experiment: Inhibition of human JNK2alpha2 at 100 uM after 40 mins by [gamma-33ATP] radiometric assay relative to control
Target sequence in this assay (P45984 whole entry, looked up): as above

[9] = target: T4, Epithelial discoidin domain-containing receptor 1 (Homo sapiens, UniProt Q08345); experiment: Inhibition of human DDR1 at 10 uM using KKKSPGEYVNIEFG as substrate after 40 mins by [gamma-33P]-ATP assay
In short: (§1)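 Human DDR1 in 8 mM MOPS pH 7.0, 0.2 mM EDTA, 250 μM peptide substrate, 10 mM Mg acetate, [γ-33P]-ATP (approx. 500 cpm/pmol); started with MgATP, 40 min room temperature, stopped with 3% phosphoric acid, spotted on P30 filtermat, washed in 75 mM phosphoric acid and methanol, scintillation counted. Activity as % of no-inhibitor control.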

[10] = target: T5, Discoidin domain-containing receptor 2 (Homo sapiens) (UniProt Q16832); experiment: Inhibition of human DDR2 at 10 uM using KKSRGDYMTMQIG as substrate after 40 mins by [gamma-33P]-ATP assay
T5 sequence (whole entry): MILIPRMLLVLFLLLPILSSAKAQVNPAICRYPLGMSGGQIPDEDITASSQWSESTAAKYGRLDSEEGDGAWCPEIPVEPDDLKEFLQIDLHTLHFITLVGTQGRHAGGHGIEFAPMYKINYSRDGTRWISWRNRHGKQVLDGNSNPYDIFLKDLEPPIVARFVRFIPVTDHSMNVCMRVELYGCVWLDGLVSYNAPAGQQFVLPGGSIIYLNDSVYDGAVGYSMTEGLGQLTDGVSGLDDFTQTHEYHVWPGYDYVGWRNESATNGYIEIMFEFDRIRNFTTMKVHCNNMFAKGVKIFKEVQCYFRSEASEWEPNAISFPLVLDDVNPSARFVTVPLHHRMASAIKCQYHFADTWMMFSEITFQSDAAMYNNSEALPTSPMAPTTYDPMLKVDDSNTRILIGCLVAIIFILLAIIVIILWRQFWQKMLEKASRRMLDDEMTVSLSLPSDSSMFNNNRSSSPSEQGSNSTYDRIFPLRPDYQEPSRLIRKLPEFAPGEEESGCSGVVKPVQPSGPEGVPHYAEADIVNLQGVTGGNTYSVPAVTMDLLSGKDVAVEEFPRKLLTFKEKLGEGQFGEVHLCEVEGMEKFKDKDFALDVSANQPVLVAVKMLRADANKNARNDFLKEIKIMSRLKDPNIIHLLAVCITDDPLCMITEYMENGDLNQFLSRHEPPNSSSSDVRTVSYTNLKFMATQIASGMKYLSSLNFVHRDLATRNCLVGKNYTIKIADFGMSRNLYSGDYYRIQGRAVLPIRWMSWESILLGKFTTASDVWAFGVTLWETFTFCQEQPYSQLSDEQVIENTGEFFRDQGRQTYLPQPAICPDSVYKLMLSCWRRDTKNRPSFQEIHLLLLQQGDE
In short: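 Human DDR2 in 8 mM MOPS pH 7.0, 0.2 mM EDTA, 250 μM peptide, 10 mM MnCl2 plus 10 mM Mg acetate, [γ-33P]-ATP (approx. 500 cpm/pmol). Reaction started with MgATP, run 40 min at room temperature, quenched with 3% phosphoric acid; P30 filtermat capture, phosphoric acid/methanol washes, scintillation counting; activity relative to no-inhibitor control set as 100%.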

[11] = test system: Epidermal growth factor receptor (Homo sapiens), P00533 [L858R,T790M]; experiment: Inhibition of human EGFR L858R/T790M mutant at 10 uM GGMEDIYFEFMGGKKK as substrate measured after 40 mins in presence of [gamma-33P]ATP by radiometric assay
In short: (§2)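 EGFR T790M/L858R (human) in 8 mM MOPS pH 7.0, 0.2 mM EDTA, 250 μM peptide substrate, 10 mM Mg acetate, [γ-33P]-ATP (approx. 500 cpm/pmol); initiated with MgATP, 40 min room temperature, terminated with 3% phosphoric acid, P30 filtermat, 75 mM phosphoric acid and methanol washes, scintillation counting.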

[12] = test system: Epidermal growth factor receptor (Homo sapiens), P00533 [L858R]; experiment: Inhibition of human EGFR L858R at 10 uM using poly[Glu:Tyr] (4:1) as substrate measured after 40 mins in presence of [gamma-33P]ATP by radiometric assay
In short: (§3)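 Human EGFR L858R incubated in 8 mM MOPS pH 7.0, 0.2 mM EDTA, 10 mM MnCl2, 0.1 mg/mL poly(Glu,Tyr) 4:1, 10 mM Mg acetate, [γ-33P]-ATP (approx. 500 cpm/pmol); MgATP start, 40 min room temperature, 3% phosphoric acid stop, Filtermat A spotting, washes in 75 mM phosphoric acid and methanol, scintillation readout; % of uninhibited activity.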

[13] = target: T1, Mitogen-activated protein kinase 8; experiment: Inhibition of human JNK1alpha1 after 40 mins by [gamma-33ATP] radiometric assay relative to control
[14] = target: T3, Mitogen-activated protein kinase 9; experiment: Inhibition of human JNK2alpha2 after 40 mins by [gamma-33ATP] radiometric assay relative to control
[15] = target: T4, Epithelial discoidin domain-containing receptor 1; experiment: Inhibition of human DDR1 using KKKSPGEYVNIEFG as substrate after 40 mins by [gamma-33P]-ATP assay; in short: as §1
[16] = target: Epidermal growth factor receptor (Homo sapiens, UniProt P00533, L858R/T790M); experiment: Inhibition of human EGFR L858R/T790M mutant GGMEDIYFEFMGGKKK as substrate measured after 40 mins in presence of [gamma-33P]ATP by radiometric assay; in short: as §2
[17] = target: Epidermal growth factor receptor (Homo sapiens, UniProt P00533, L858R); experiment: Inhibition of human EGFR L858R using poly[Glu:Tyr] (4:1) as substrate measured after 40 mins in presence of [gamma-33P]ATP by radiometric assay; in short: as §3
Sequence of Epidermal growth factor receptor (Homo sapiens, UniProt P00533, L858R) (P00533 25-1210 L858R limits assumed): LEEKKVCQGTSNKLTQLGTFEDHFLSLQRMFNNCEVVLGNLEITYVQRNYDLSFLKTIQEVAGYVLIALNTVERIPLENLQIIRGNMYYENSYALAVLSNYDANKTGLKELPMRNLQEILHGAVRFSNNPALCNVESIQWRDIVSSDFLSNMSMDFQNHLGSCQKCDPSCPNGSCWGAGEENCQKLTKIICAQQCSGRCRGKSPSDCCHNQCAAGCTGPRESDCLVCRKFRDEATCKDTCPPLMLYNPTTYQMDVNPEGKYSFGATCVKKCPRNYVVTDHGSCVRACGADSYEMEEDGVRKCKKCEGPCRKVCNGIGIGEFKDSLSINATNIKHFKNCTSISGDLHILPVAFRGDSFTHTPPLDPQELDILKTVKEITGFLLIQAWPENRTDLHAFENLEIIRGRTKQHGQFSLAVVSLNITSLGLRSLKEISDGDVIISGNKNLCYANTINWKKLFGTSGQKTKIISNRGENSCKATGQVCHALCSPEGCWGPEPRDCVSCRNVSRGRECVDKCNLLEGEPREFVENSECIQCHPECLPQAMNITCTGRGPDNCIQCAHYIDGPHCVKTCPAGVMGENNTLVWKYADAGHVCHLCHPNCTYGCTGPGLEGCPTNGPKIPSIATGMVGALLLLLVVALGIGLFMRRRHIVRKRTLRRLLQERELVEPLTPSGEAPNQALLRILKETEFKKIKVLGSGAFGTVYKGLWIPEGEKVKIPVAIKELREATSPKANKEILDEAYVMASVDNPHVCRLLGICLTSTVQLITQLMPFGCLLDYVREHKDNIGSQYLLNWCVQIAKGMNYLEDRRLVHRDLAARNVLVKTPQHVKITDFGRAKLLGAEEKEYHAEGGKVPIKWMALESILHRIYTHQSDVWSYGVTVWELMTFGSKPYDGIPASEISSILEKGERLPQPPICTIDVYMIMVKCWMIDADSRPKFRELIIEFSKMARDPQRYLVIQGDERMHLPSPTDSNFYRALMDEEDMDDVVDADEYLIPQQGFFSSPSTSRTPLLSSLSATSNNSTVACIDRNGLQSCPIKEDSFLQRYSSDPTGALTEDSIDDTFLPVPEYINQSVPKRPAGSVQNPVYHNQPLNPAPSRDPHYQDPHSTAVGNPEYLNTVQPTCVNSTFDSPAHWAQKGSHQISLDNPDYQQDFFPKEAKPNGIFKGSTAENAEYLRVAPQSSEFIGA

T2 sequence (P53779 whole entry): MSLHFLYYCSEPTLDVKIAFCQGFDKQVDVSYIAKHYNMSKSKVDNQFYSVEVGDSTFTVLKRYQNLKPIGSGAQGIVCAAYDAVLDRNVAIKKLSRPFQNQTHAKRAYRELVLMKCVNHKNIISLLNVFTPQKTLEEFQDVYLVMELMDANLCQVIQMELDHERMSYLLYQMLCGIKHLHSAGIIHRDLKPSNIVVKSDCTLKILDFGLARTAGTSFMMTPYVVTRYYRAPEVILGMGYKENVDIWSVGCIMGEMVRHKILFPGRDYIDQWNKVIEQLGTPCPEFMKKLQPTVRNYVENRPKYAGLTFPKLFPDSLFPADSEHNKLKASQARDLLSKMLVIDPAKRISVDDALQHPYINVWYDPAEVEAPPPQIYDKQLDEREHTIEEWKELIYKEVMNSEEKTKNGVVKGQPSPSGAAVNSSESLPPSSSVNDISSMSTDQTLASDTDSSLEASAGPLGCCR
T1 sequence (P45983 whole entry): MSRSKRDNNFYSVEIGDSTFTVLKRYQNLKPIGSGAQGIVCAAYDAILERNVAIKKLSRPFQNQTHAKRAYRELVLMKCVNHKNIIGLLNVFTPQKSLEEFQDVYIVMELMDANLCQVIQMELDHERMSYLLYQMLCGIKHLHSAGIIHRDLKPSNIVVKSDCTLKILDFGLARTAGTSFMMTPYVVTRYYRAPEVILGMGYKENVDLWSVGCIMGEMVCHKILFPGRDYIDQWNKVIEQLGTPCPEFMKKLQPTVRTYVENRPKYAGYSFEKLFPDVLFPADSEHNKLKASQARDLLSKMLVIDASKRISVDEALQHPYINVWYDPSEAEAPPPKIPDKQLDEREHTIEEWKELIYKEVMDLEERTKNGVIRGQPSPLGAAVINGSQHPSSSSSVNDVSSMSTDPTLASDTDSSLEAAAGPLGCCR
T4 sequence (Q08345 whole entry, the tested form may be a part): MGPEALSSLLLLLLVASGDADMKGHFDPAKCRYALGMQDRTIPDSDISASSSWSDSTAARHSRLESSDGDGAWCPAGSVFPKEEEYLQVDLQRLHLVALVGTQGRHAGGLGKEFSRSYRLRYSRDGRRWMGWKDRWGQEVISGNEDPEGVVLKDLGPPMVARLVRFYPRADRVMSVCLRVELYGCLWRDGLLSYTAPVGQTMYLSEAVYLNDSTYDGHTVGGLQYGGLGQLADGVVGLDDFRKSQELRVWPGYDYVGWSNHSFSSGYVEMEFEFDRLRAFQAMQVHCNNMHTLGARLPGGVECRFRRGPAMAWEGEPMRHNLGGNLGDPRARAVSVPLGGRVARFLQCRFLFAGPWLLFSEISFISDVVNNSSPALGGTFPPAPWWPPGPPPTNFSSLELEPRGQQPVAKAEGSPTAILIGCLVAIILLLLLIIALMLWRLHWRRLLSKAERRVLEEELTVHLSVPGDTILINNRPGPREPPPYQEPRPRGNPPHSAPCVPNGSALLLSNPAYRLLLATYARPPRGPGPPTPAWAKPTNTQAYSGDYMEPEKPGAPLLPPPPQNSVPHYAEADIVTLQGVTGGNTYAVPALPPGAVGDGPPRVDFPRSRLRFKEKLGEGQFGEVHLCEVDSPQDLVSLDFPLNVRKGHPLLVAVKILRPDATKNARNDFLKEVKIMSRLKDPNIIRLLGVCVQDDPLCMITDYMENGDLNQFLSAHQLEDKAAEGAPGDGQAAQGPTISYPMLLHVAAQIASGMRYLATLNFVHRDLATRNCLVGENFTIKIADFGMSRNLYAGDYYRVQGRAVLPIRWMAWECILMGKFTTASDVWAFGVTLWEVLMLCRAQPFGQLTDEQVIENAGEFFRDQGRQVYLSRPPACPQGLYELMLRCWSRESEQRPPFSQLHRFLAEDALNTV
Sequence of Epidermal growth factor receptor (Homo sapiens), P00533 [L858R,T790M] (P00533 whole entry T790M/L858R, looked up): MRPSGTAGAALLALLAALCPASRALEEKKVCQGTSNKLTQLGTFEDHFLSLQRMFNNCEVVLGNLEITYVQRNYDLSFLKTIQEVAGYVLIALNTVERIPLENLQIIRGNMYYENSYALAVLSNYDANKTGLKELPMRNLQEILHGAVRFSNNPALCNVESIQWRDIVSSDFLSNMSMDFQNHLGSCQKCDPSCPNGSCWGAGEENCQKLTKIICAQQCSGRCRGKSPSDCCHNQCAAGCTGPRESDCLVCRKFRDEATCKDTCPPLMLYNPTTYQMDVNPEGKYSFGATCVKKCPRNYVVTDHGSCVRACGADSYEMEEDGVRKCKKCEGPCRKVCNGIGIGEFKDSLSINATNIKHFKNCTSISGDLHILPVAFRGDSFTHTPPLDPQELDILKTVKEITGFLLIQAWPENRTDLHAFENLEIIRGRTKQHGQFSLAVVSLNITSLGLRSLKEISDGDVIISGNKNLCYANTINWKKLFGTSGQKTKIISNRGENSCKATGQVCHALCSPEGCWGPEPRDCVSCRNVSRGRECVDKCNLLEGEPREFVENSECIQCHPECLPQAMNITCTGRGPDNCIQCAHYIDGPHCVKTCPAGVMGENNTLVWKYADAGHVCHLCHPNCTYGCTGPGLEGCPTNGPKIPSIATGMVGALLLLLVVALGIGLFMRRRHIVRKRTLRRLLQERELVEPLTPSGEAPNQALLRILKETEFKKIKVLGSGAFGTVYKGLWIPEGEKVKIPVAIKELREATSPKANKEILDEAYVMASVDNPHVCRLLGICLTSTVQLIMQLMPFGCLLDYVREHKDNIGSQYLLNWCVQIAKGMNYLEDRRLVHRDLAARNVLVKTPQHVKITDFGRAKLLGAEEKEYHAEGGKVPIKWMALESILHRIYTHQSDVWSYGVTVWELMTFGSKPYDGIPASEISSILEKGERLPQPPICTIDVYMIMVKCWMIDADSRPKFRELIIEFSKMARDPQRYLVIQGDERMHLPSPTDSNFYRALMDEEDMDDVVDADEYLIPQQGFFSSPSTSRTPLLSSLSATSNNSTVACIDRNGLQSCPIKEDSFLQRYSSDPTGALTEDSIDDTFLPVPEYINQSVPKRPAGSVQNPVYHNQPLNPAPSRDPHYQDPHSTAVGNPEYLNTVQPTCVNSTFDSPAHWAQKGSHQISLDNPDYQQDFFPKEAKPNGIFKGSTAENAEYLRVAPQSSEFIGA

Row | inhibition [1] | inhibition [2] [%] | IC50 [3] [µM] | inhibition [4] | inhibition [5] | inhibition [6] | inhibition [7] | inhibition [8] | inhibition [9] | inhibition [10] | inhibition [11] | inhibition [12] | IC50 [13] [µM] | IC50 [14] [µM] | IC50 [15] [µM] | IC50 [16] [µM] | IC50 [17] [µM] | Compound
1 | inactive | 70 | 5.6 | inactive | inactive | inactive | inactive | inactive | inactive | Active | – | – | – | – | – | – | – | COc1cccc(C(=O)/C=C2\Nc3ccccc3NC2=O)c1
2 | inactive | 88 | 0.19 | inactive | inactive | inactive | inactive | inactive | – | – | inactive | inactive | > 100 | > 100 | > 10 | > 10 | > 10 | N#Cc1ccc2c(c1)N/C(=C\C(=O)c1cccc3ccccc13)C(=O)N2
